PG9 Ab binder: binders of HIV-1 gp120 antibody PG9, primary screen, biochemical, TR-FRET; TR-FRET gp120-PG9 antibody binding; inhibition, % at 6.7 µM; 0.43% of 360,000 active; AID 624416, 2012; in the data active = inhibition above about 8.5%
MC4R ag barr: MC4R agonists recruiting beta-arrestin, primary screen, cell-based, luminescence, agonist arm of biased-ligand search. 0.98% of 360,000 active. activation, % at 8.9 µM. Melanocortin receptor 4 (Homo sapiens), P32245. U2OS MC4R beta-arrestin complementation; percent of melanotan II response, DMSO zero. AID 540308, 2011;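 active = activation above a per-plate cutoff, the mean activation of sample wells on that plate plus 3 SD, cut at about 8% in these data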
Rev-erbA mod: modulators of Rev-erb alpha DNA binding, primary screen, biochemical, FITC-DNA, fluorescence polarization, uHTS | Rev-erbα–FITC-DNA binding, 90 min | AID 1259318, 2017 | activity, % at 10 µM | 0.79% of 370,000 active | Nuclear receptor subfamily 1 group D member 1 (Homo sapiens), P20393;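 active = activity above about 14%, limit read from the data; passing the limit was not always enough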;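 note: 0% = DMSO wells with 35 nM protein and 100% = DMSO wells with 750 nM protein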
MC4R antag cAMP: MC4R antagonists of cAMP signaling, primary screen, cell-based, TR-FRET, antagonist arm of biased-ligand search | MC4R-expressing cells, MTII-stimulated cAMP, LANCE TR-FRET | inhibition, % at 6.5 µM | 0.48% of 360,000 active;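 active = inhibition above its plate's cutoff, the mean of tested wells on that plate plus 3 SD, cut at about 29% in these data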;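 note: 0% = Melanotan II alone and 100% = Melanotan II plus saturating MCL0020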
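Assay system: human MC4R-expressing U2OS cells; reagent: Melanotan II stimulation of cells; dosing: 6.5 µM single dose; timing: compound 30 min, challenge 1 h, detection 1 h; signal: TR-FRET cAMP assay; replicates: one well per compound, no replicates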
NTR1 agonist: agonists of human NTR1, primary screen, imaging, U2OS cells, beta-arrestin-GFP, high content. Neurotensin receptor type 1 (Homo sapiens), P30989. AID 493036, 2011. NTR1-U2OS beta-arrestin-GFP spot imaging, agonist mode. 0.17% of 330,000 active. activation, % at 20 µM;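 active = activation at or above 40% of the spot to cytoplasm intensity ratio, with at least 20 cells analyzed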;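 note: 0% = DMSO without peptide and 100% = 100 nM NTR1 peptide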
Target sequence (P30989 whole entry, looked up): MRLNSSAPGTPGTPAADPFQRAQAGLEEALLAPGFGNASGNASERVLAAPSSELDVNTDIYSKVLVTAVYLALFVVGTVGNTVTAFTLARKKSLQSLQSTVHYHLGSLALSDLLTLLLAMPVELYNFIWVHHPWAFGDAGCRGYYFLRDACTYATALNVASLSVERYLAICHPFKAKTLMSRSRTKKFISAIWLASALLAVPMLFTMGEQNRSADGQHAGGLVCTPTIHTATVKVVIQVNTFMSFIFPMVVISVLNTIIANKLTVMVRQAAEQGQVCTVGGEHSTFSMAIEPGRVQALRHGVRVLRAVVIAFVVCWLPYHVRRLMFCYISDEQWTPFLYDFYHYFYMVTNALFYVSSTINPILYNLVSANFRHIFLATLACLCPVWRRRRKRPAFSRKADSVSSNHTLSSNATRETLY
Rev-erbA confirm: modulators of Rev-erb alpha DNA binding, confirmation, biochemical, FITC-DNA, fluorescence polarization, single point; activation, % at 25 µM; 61% of 3,000 active; AID 1259319, 2017; 90 min; shares compounds with Rev-erbA mod;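 active = activation at or above a set limit, or at least 3 SD above the negative control mean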;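 note: 0% = 35 nM protein with DMSO and 100% = 750 nM protein high control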
RORg counter: modulation of RORgamma DNA binding, dose response, counter-screen for Rev-erb alpha modulator project, biochemical, fluorescence polarization, FITC-DNA; AID 1259320, 2017; shares compounds with Rev-erbA mod; purified RORgamma protein-FITC-DNA binding; IC50, µM; 8% of 910 active;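 active = Compounds whose fitted half-maximal concentration for disrupting protein-DNA binding is below 10 micromolar; the record names Rev-erb in its text, so the target is in doubt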
* marks the source's active call; other numbers are inactive results; / = no result shown. The list is not random: actives were taken first. Their share in the collection is about 2.5%.

SMILES | PG9 Ab binder | MC4R ag barr | Rev-erbA mod | MC4R antag cAMP | NTR1 agonist | Rev-erbA confirm | others
CCCCNC(=O)Cn1cnc2sc(C(=O)OCC)c(C)c2c1=O | 0.0 | -1.9 | 35.2* | -2.6 | -3.3 | 7.7
CCOC(=O)[C@]12CCCC=C1N(Cc1ccc(OC)cc1)C(=O)[C@@H]2CC(=O)NCCCCc1ccccc1 | / | / | 1.5 | / | / | /
CCOC(=O)c1cnc2c(cnn2C)c1NCc1ccc(OC)cc1 | 0.6 | -1.4 | 27.5* | 18.5 | 1.3 | 22.0*
CC(C)CNc1cccc2c1S(=O)(=O)N[C@@H](C)CO2 | -0.9 | / | 1.4 | / | / | /
O=S(=O)(c1ccc2nc(N3CCN(c4ccccc4)CC3)ccc2c1)N1CCCCC1 | -0.1 | 0.3 | 83.3* | -0.4 | 6.1 | 56.4* | RORg counter=>40
CCCCNC(=O)CCCn1c(=S)[nH]c2cc3c(cc2c1=O)OCO3 | -0.3 | 0.1 | -4.5 | 9.1 | 1.3 | /
CCCCn1c(SC(C)C(N)=O)nc2cc(C(=O)OC)ccc2c1=O (stereo not drawn) | -2.2 | -0.4 | -5.0 | 1.8 | 5.5 | /
CCc1nnc(NC(=O)CSc2nnc(-c3ccccc3NC(=O)c3ccccc3)o2)s1 | 0.5 | -0.5 | 28.0* | 10.8 | 0.2 | 7.5
CCCCNC[C@@]12CO[C@H](c3ccc(Cl)cc3)N1[C@@H](c1ccc(Cl)cc1)SC2 | / | / | 3.5 | / | / | /
Cc1cc(C)c(NC(=O)CNC(=O)c2ccccc2OCc2c(C)noc2C)c(C)c1 | -0.7 | -0.6 | 6.3 | 18.8 | -1.6 | /
Cn1c(/C(C#N)=C(\O)COc2ccc3ccccc3c2)nc2ccccc21 | -0.6 | -2.1 | 22.8* | 2.5 | 4.5 | 9.4
Cc1cccn2c(=O)c3cc(C(=O)NC4CCS(=O)(=O)C4)n(Cc4ccccc4)c3nc12 (stereo not drawn) | 3.7 | 4.8 | 43.6* | 15.2 | 22.6 | 14.0
COC(=O)C1CN(Cc2ccc(F)cc2)CCS(=O)(=O)N1Cc1cn(Cc2ccc(Cl)cc2)nn1 (stereo not drawn) | / | / | 1.3 | / | / | /
O=C(O)CN(CCN(CC(=O)O)CC(=O)O)CC(=O)O | / | / | 49.7* | / | / | 2.9
Cc1cccc(OC[C@@H](O)CN2CCC(C(O)(c3ccccc3)c3ccccc3)CC2)c1 | / | / | 5.8 | / | / | /
COc1ccc(NC(=O)c2ccc(C(=O)c3cc(OC)ccc3OC)cc2)cc1 | / | 1.6 | 46.0* | 6.0 | 0.1 | 33.5* | RORg counter=>40
CCc1ccc(Nc2n[n+](-c3ccccc3)c(-c3ccc(OCc4ccccc4)cc3)s2)cc1 | -0.3 | 1.3 | 16.3* | 9.6 | 9.5 | 5.2
Cc1n[nH]c(C)c1N1C(=O)c2cccc3c(N4CCCCCC4)ccc(c23)C1=O | -2.6 | -0.1 | 93.5* | 8.8 | -4.8 | 90.2* | RORg counter=>40
O=C(CSc1ccccc1)Nc1nc2ccccc2[nH]1 | -1.6 | 2.2 | 2.8 | -0.4 | -0.1 | /
O=C(OCc1cc2ccccc2[nH]c1=O)c1cccs1 | 1.1 | -0.7 | 27.1* | 12.3 | 0.4 | 24.0*
Cc1cccc(Nc2nc3c(S(=O)(=O)c4ccccc4)nnn3c3ccccc23)c1 | 1.9 | -1.4 | 39.4* | 14.7 | 2.8 | 7.9
CC1(C)O[C@@H]2CC3C4C[C@H](F)C5=CC(=O)CC[C@]5(C)C4[C@@H](O)C[C@]3(C)[C@]2(C(=O)CO)O1 (stereo partly drawn) | / | / | -3.8 | / | / | /
Cc1cc(Br)ccc1NC(=O)CN1CCN(c2ccccn2)CC1 | 0.3 | 0.8 | 2.2 | -3.2 | 0.5 | /
CCc1nnc(NC(=O)CSc2nc(-c3ccccc3)nc3ccccc23)s1 | 4.7 | -0.6 | 1.6 | 9.2 | 8.7 | /
Cc1cc(C(=O)NN=Cc2cccc(O)c2)n[nH]1 | / | / | 1.9 | / | / | /
